Results collected from several papers.
Lines come from different studies, so protocols differ.
Target: Glycogen synthase kinase-3 alpha (GSK3A, Homo sapiens, UniProt P49840)

SMILES	read-out	action	technique	concentration	endpoint	value
CO[C@@H]1[C@H](N(C)C(=O)c2ccccc2)C[C@H]2O[C@]1(C)n1c3ccccc3c3c4c(c5c6ccccc6n2c5c31)C(=O)NC4	enzyme activity	inhibitor		1 µM	inhibition	14%
Cc1cc(O)c(-c2ccc([C@@H](C)CN(C)C)cc2)c2c1[nH]c(=O)c1sccc12	enzyme activity	inhibitor		0.1 µM	inhibition	-5.76%
C=CC(=O)N1CCC([C@@H]2CCNc3c(C(N)=O)c(-c4ccc(Oc5ccccc5)cc4)nn32)CC1	enzyme activity	inhibitor		1 µM	inhibition	2%
Cc1ccc(NC(=O)c2ccnc(C(F)(F)F)c2)cc1-c1cc(OCCO)nc(N2CCOCC2)c1	binding			1 µM	remaining binding	100%
C1=C/COCc2cc(ccc2OCCN2CCCC2)Nc2nccc(n2)-c2cccc(c2)COC/1	binding			0.1 µM	remaining binding	100%
COc1ccc2oc(-c3ccc4nc(N)oc4c3)c/c(=N\c3ccccc3NC(=O)CCN)c2c1	binding			1 µM	remaining binding	94%
CC(=O)ON=C1C=CC(=C(C#N)c2ccccc2)C=C1	enzyme activity	inhibitor	ADP detection	20 µM	activity vs control	94%
CCCCC(=O)Nc1ccc(-c2ccc3ncn(CCC)c(=O)c3c2)cn1	binding		competition with immobilised ligand	0.5 µM	remaining binding	94%
C[C@H]1CC[C@H](n2c3cnccc3c3cnc(Nc4ccc5c(n4)CCN(C(=O)CO)C5)nc32)CC1	cell-free assay			1 µM	remaining signal	35%
